Compound activity from PubChem BioAssay.
Hits are enriched below; roughly 5.5% of the tested compounds scored in any of these assays.
STAT3 act = increases IL-6 driven STAT3 reporter signal | activation (% of control), % at 5.6 µM | 190,000 compounds, 0.91% hits | AID 871 | U3A cells, IL-6 STAT3-luciferase reporter, luminescence; 100% = signal with IL-6 EC80 alone;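 active = activation above the screen-wide mean of compound activation plus 3 SD, cut at about 130% in these data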;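 also: 0% = background luminescence of wells with medium and substrate only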
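system = STAT3-luciferase reporter U3A cells | reagent = IL-6 stimulus at 33 ng/mL final | timing = 1 h compound pre-exposure, 6 h IL-6 stimulation, 37 °C | measured by = luminescence | evaluation = % activation versus median of IL-6-stimulated wells | control set = IL-6-only wells as 100% reference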
HSV replic up = increases HSV replication in cells; maximum fold increase; 220,000 compounds, 0.005% hits; HSV replication augmentation in cells, fold increase; in the data active = maximum fold increase above about 1.5; inconclusive = no clear call, values can overlap the other calls; tested in PC3 cells
STAT1 activator = STAT1 signaling activation; 200,000 compounds, 2.6% hits; NIH 3T3 STAT1-luciferase reporter, IFN-gamma, luminescence; 100% = IFN-gamma alone, no compound; activation (% of control), % at 5.5 µM;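 active = activation above the screen-wide mean activation plus 3 SD, cut at about 130% in these data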;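 also: raw ratio to IFN-gamma control signal so 100% means no change and 0% no light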
STAT3 blocker = reduces IL-6 driven STAT3 reporter signal. AID 862. U3A cells, IL-6 STAT3-luciferase reporter, luminescence; host cell line lacks STAT1. inhibition, % at 5.5 µM. 190,000 compounds, 0.89% hits;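 active = inhibition above the mean inhibition across all screened compounds plus 3 SD, cut at about 44% in these data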;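 also: 0% = DMSO only wells and 100% = 100 µM nifuroxazide control wells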
STAT1 blocker = reduces IFN-gamma driven STAT1 reporter signal | NIH 3T3 STAT1-luciferase reporter, luminescence | inhibition, % at 5.5 µM | 200,000 compounds, 0.35% hits | AID 920;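 active = inhibition above a set limit, the mean inhibition across all tested compounds plus 3 SD, cut at about 34% in these data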;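 also: 0% = IFN-gamma with DMSO and 100% = IFN-gamma with 300 µM nifuroxazide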
Cl transport mod = KCC2 (human) Cl- transport modulation. KCC2 cells, thallium flux FluoZin-2 fluorescence. B-score of Tl+ flux slope (higher = more flux/activation; lower = inhibition) at 10 µM. 190,000 compounds, 2.2% hits;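 active = thallium flux slope and its plate-corrected score both differing from the plate sample mean at a set confidence after two filtering rounds, in either direction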;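 also: slope of fluorescence scaled to starting intensity during 10 to 20 s after thallium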
KCC2 secondary = confirmation of human KCC2 transport modulators; shares compounds with Cl transport mod; HEK293-KCC2, thallium flux, FluoZin2 fluorescence; active compounds read high; normalised thallium flux (F/F0 slope) at 10 µM; 3,700 compounds, 15% hits; AID 1713;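 active = thallium flux slope above the same plate's solvent-only control mean plus 3 SD; inconclusive = the two replicate wells disagree; inactive = no significant difference from solvent-only control wells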
KCC2 bumet counter = thallium flux despite bumetanide block in KCC2 cells, secondary assay 3; normalized thallium flux at 10 µM; shares compounds with Cl transport mod; HEK293-KCC2 + bumetanide/ouabain, thallium flux FluoZin2; active compounds read high; 3,700 compounds, 49% hits;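 active = thallium entry rate above the same plate's blocked-transporter control wells by more than 3 SD; inconclusive = the two repeat wells disagree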;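 also: raw slope of fluorescence over initial fluorescence between 10 and 20 s after thallium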
KCC2 sec2 = confirmation of human KCC2 transport modulators; shares compounds with Cl transport mod; HEK293-KCC2, thallium flux FluoZin2 fluorescence; actives lie on both sides; F/F0 rise rate, 10–20 s post-thallium; normalized thallium flux at 10 µM; 3,700 compounds, 23% hits;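 active = thallium flux slope more than 3 SD above or below the plate's solvent-only control mean, mostly below; inconclusive = the two repeat wells disagreed; inactive = no significant shift from solvent-only controls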;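 also: raw slope with 0.1% DMSO as baseline and bumetanide as block control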
HEK counter1 = counter-screen for KCC2 modulators: effect in parental HEK293 cells; thallium flux FluoZin2, ouabain; baseline-ratio fluorescence slope, 10–20 s after thallium; shares compounds with Cl transport mod; thallium flux rate (normalised fluorescence) at 10 µM; 3,700 compounds, 46% hits;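 active = thallium flux rate significantly above the same plate's solvent-only control wells, beyond their mean plus 3 SD; inconclusive = the two replicate wells gave conflicting results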
KCC2 retest ouab = confirmation of human KCC2 modulators with ouabain; shares compounds with Cl transport mod; HEK293-KCC2, thallium flux FluoZin2 fluorescence; bidirectional: low = inhibitor, high = activator; raw Tl+ flux slope (below DMSO = inhibition, above = activation) at 10 µM; 3,700 compounds, 48% hits; AID 1717;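 active = thallium flux slope beyond 3 SD from same-plate DMSO control mean in most replicates, usually higher, sometimes lower; inconclusive = repeat tests gave conflicting results; inactive = no significant difference from controls in most replicates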;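 also: slope of initial-normalized fluorescence between seconds 10 and 20 after thallium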
HEK counter2 = counter-screen for KCC2 modulators: effect in parental HEK293 cells; thallium flux FluoZin-2 fluorescence slope; 3,700 compounds, 33% hits; AID 1718; shares compounds with Cl transport mod; thallium flux slope at 10 µM;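 active = thallium flux slope above the same plate's solvent-control mean plus 3 SD in both duplicate wells; inconclusive = duplicate wells that disagreed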;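 also: run without ouabain in cells lacking the KCC2 cotransporter; slope of fluorescence scaled to its starting value between 10 and 20 s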
An asterisk follows results filed as active; i = inactive; ? = inconclusive; / = no result given.

SMILES	STAT3 act	HSV replic up	STAT1 activator	STAT3 blocker	STAT1 blocker	Cl transport mod	KCC2 secondary	KCC2 bumet counter	KCC2 sec2	HEK counter1	KCC2 retest ouab	HEK counter2
CC(=O)Nc1ccc2nc(NC(=O)COc3ccccc3)sc2c1	97	i	115	11	-19	-0.019	/	/	/	/	/	/
O=C(COc1ccc(Cl)cc1)NNC(=O)c1ccccn1	95	/	96	13	4	4.4*	0.01	0.019*	0.034	0.011*	0.025	?
CN1CCc2nc(SCC(=O)Nc3ccc(F)cc3)c(C#N)cc2C1	92	i	100	14	-1	0.26	/	/	/	/	/	/
COc1ccc(NC(=O)CCC2CCCCC2)cc1S(=O)(=O)N1CCCCC1	97	i	93	9	8	-3.9*	0.0074	0.0058	0.029	0.0066	0.019	0.0096
Cc1ccc(-c2cn3cccc(C)c3n2)cc1	76	i	96	30	5	-0.92	/	/	/	/	/	/
Cc1nn(C)c(C(=O)Nc2ccc(Cl)c([N+](=O)[O-])c2)c1Cl	100	i	107	0	-8	0.045	/	/	/	/	/	/
COc1cc(C(=S)N2CCCC2)cc(OC)c1O	97	i	98	3	3	-3.6*	0.0099	0.0059	0.036	0.0072	0.023	0.0099
O=C1Nc2ccc([N+](=O)[O-])cc2OC1CCN1CCN(Cc2ccccc2)CC1 (centres undefined)	95	i	101	10	-3	-4.2*	0.01	0.0063	0.026*	0.0083	0.013*	0.011
O=C1OC(c2ccc(O)cc2)(c2ccc(O)cc2)c2ccccc21	105	i	91	-3	10	11*	0.0057	0.0096*	0.035	0.0077	0.025*	0.012
O=C(Cc1cccs1)Nc1nc2ccccc2s1	96	i	126	9	-29	/	/	/	/	/	/	/
Cc1ccc(C)c(NC(=S)N/N=C2/CCCCc3ccccc32)c1	106	i	99	-7	2	9.6*	0.0064	0.036*	0.047*	0.037*	0.038*	0.038*
CCn1c(Cn2nnc(-c3ccccc3)n2)nnc1SCC(=O)Nc1ccc(N(C)C)cc1	100	i	96	6	5	-0.34	/	/	/	/	/	/
Cc1ccc(SCc2cn3cc(Cl)ccc3n2)cc1	/	i	/	/	/	-1.6	/	/	/	/	/	/
CCC(C)c1ccc(NC(=S)Nc2ccc(OC)cc2)cc1 (centres undefined)	98	i	97	7	4	-0.72	/	/	/	/	/	/
Cc1ccc(NC(=S)NNC(=O)c2ccccc2OC(F)F)cc1	108	/	101	-4	-1	8.4*	0.011	0.022*	0.033	0.018*	0.028*	0.013*
CCOC(=O)CSc1nc2cc(C(=O)NCC3CCCO3)ccc2c(=O)n1Cc1ccco1 (centres undefined)	96	i	98	6	2	-0.085	/	/	/	/	/	/
COc1ccccc1N=c1scc(-c2ccc3c(c2)NC(=O)CO3)n1CC1CCCO1 (centres undefined)	104	i	100	-1	1	0.014	/	/	/	/	/	/
CCn1c(C)nc2cc(C(=O)NNC(=O)CCC3CCCCC3)ccc21	103	i	97	-2	3	0.55	/	/	/	/	/	/
O=C(c1ccc(F)cc1)N1CCCC(C(=O)N2CCc3ccccc3C2)C1 (centres undefined)	/	i	/	/	/	-0.1	/	/	/	/	/	/
COc1ccccc1NC(=O)c1ccc(COc2ccccc2OC)o1	93	i	105	12	-5	-3.7*	0.0054	?	?	0.0067	?	0.011
O=C(O)Cc1c[nH]c2ccccc12	/	i	/	/	/	/	/	/	/	/	/	/
CCOC(=O)N1CCN(C(=O)c2ccc3c(=O)n(Cc4ccc(OC)cc4)c(=S)[nH]c3c2)CC1	93	i	91	13	10	/	/	/	/	/	/	/
S=c1[nH]nc(-c2ccc3ccccc3n2)n1-c1cc(Cl)cc(Cl)c1	103	i	96	-1	4	22*	0.021*	0.054*	0.033	0.039*	0.051*	0.013*
CSC1=NS(=O)(=O)c2c(C)nn(C)c2S1	/	i	/	/	/	-4*	0.0083	0.0067	0.033	?	0.019	?
O=C(NCc1ccccc1)C(=O)Nc1nc(-c2ccccc2)cs1	/	i	/	/	/	27*	0.021*	0.037*	0.034	0.053*	0.039*	0.016*
SMILES	STAT3 act	HSV replic up	STAT1 activator	STAT3 blocker	STAT1 blocker	Cl transport mod	KCC2 secondary	KCC2 bumet counter	KCC2 sec2	HEK counter1	KCC2 retest ouab	HEK counter2
CCn1c(CCNC(=O)c2cccs2)nnc1SCC(=O)Nc1nc(-c2ccccc2)cs1	103	i	102	1	-2	-3.2*	0.0085	0.0046	?	0.0066	0.014*	0.01
Cc1cc2nc(-c3ccc(SCc4ccc(C(=O)O)cc4)nc3)[nH]c2cc1C	104	i	115	3	-18	-4*	0.0072	0.0037	0.026	?	0.014*	0.0091
O=C(NCC(c1cccnc1)N1CCOCC1)NC1CCCCC1 (centres undefined)	95	i	103	8	-5	1.1	/	/	/	/	/	/
Cc1cc(NC(=O)COC(=O)C(Nc2ccc(C(F)(F)F)cc2Cl)C(C)C)no1 (centres undefined)	108	i	100	-4	0	-7.2*	0.0077	0.0036	0.034	0.007	0.02	0.0088
COc1ccc(NC(=S)Nc2cnc3ccccc3c2)c(OC)c1	96	i	108	14	-9	-1.5	/	/	/	/	/	/
FC(F)(F)c1ccc(Cl)c(NC(=S)N/N=C/c2ccccc2Cl)c1	/	i	/	/	/	5.4*	0.01	0.034*	0.031	0.01*	?	0.0098
CC12CC(NC(=O)N1c1cccc(C(=O)NCc3ccccc3)c1)c1ccccc1O2 (centres undefined)	109	/	94	0	6	/	0.0072	?	0.03	0.0074	0.019	0.011
CN(C)c1ccc(-c2nnn(Cc3ccccc3Br)n2)cc1	101	i	104	5	-5	-4.3*	0.0093	0.011*	0.032	?	0.021	0.01
